Converted amounts (≈) assume the structure as drawn.
Assays:
MDA-MB-231 = assay: Antiproliferative activity against human MDA-MB-231 cells after 48 hrs by MTT assay; format: functional, cell-based; conditions: MDA-MB-231, 48 h
In short: (§1)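 Cells kept in DMEM with 10% FBS and plated at 5 × 10³ per well, then allowed 24 h to attach at 37 °C. Compounds were dissolved as 20 mM DMSO stocks, diluted in medium to a range of concentrations, and applied for 48 h at 37 °C under 5% CO2, with 0.1% DMSO as control. MTT was added for 4 h, formazan dissolved in DMSO, and A570 read. IC50 is the mean of three independent experiments run in quadruplicate.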

A549 = assay: Antiproliferative activity against human A549 cells after 48 hrs by MTT assay; format: functional, cell-based; conditions: A549, 48 h; in short: as §1
HepG2 [1] = assay: Antiproliferative activity against human HepG2 cells after 48 hrs by MTT assay; format: functional, cell-based; conditions: HepG2, 48 h; in short: as §1
MCF7 = assay: Antiproliferative activity against human MCF7 cells after 48 hrs by MTT assay; format: functional, cell-based; conditions: MCF7, 48 h; in short: as §1
HepG2 [2] = assay: Potency index, ratio of fluorouracil IC50 to compound IC50 for human HepG2 cells; format: functional
[3] = Solubility in water at pH 6.4; format: physicochemical
[4] = Solubility in water at pH 1; format: physicochemical
HepG2 [5] = assay: Cell cycle arrest in human HepG2 cells assessed as accumulation at subG1 phase at 1 uM after 48 hrs by propidium iodide staining based flow cytometry (reference value: 2.09%); format: functional
In short: (§2)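 HepG2 cells grown to about 70% confluence and exposed to […] of compound for 48 h. Cells were then trypsinized, washed in PBS and fixed overnight in ice-cold 70% ethanol. They were treated with RNase (50, final) at 37 °C for 30 min, stained with propidium iodide (50, final), and phase distribution was measured by flow cytometry.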

HepG2 [6] = assay: Cell cycle arrest in human HepG2 cells assessed as accumulation at subG1 phase at 5 uM after 48 hrs by propidium iodide staining based flow cytometry (reference value: 2.09%); format: functional; in short: as §2
HepG2 [7] = assay: Cell cycle arrest in human HepG2 cells assessed as accumulation at subG1 phase at 10 uM after 48 hrs by propidium iodide staining based flow cytometry (reference value: 2.09%); format: functional; in short: as §2
HepG2 [8] = assay: Cell cycle arrest in human HepG2 cells assessed as accumulation at subG1 phase at 20 uM after 48 hrs by propidium iodide staining based flow cytometry (reference value: 2.09%); format: functional; in short: as §2
HepG2 [9] = assay: Cell cycle arrest in human HepG2 cells assessed as accumulation at G0/G1 phase at 1 uM after 48 hrs by propidium iodide staining based flow cytometry (reference value: 44.28%); format: functional; in short: as §2
HepG2 [10] = assay: Cell cycle arrest in human HepG2 cells assessed as accumulation at G0/G1 phase at 5 uM after 48 hrs by propidium iodide staining based flow cytometry (reference value: 44.28%); format: functional; in short: as §2
HepG2 [11] = assay: Cell cycle arrest in human HepG2 cells assessed as accumulation at G0/G1 phase at 10 uM after 48 hrs by propidium iodide staining based flow cytometry (reference value: 44.28%); format: functional; in short: as §2
HepG2 [12] = assay: Cell cycle arrest in human HepG2 cells assessed as accumulation at G0/G1 phase at 20 uM after 48 hrs by propidium iodide staining based flow cytometry (reference value: 44.28%); format: functional; in short: as §2
HepG2 [13] = assay: Cell cycle arrest in human HepG2 cells assessed as accumulation at S phase at 1 uM after 48 hrs by propidium iodide staining based flow cytometry (reference value: 28.95%); format: functional; in short: as §2
HepG2 [14] = assay: Cell cycle arrest in human HepG2 cells assessed as accumulation at S phase at 5 uM after 48 hrs by propidium iodide staining based flow cytometry (reference value: 28.95%); format: functional; in short: as §2
HepG2 [15] = assay: Cell cycle arrest in human HepG2 cells assessed as accumulation at S phase at 10 uM after 48 hrs by propidium iodide staining based flow cytometry (reference value: 28.95%); format: functional; in short: as §2
HepG2 [16] = assay: Cell cycle arrest in human HepG2 cells assessed as accumulation at S phase at 20 uM after 48 hrs by propidium iodide staining based flow cytometry (reference value: 28.95%); format: functional; in short: as §2
HepG2 [17] = assay: Cell cycle arrest in human HepG2 cells assessed as accumulation at G2/M phase at 1 uM after 48 hrs by propidium iodide staining based flow cytometry (reference value: 21.54%); format: functional; in short: as §2
HepG2 [18] = assay: Cell cycle arrest in human HepG2 cells assessed as accumulation at G2/M phase at 5 uM after 48 hrs by propidium iodide staining based flow cytometry (reference value: 21.54%); format: functional; in short: as §2
HepG2 [19] = assay: Cell cycle arrest in human HepG2 cells assessed as accumulation at G2/M phase at 10 uM after 48 hrs by propidium iodide staining based flow cytometry (reference value: 21.54%); format: functional; in short: as §2
HepG2 [20] = assay: Cell cycle arrest in human HepG2 cells assessed as accumulation at G2/M phase at 20 uM after 48 hrs by propidium iodide staining based flow cytometry (reference value: 21.54%); format: functional; in short: as §2
HepG2 [21] = assay: Cell cycle arrest in human HepG2 cells assessed as accumulation at G2/M phase after 48 hrs by propidium iodide staining based flow cytometry; format: functional; in short: as §2

Row | Structure (SMILES) | IC50 (MDA-MB-231) | IC50 (A549) | IC50 (HepG2 [1]) | IC50 (MCF7) | also measured
1 | CCOC(=O)CN(Cc1ccccc1)c1nc(NCc2ccccc2)ncc1[N+](=O)[O-] | 82.4 µM | > 100 µM | 20.9 µM | > 100 µM | 
2 | COC(=O)CN(C)c1nc(Nc2ccccc2)ncc1[N+](=O)[O-] | > 100 µM | > 100 µM | > 100 µM | > 100 µM | 
3 | CCOC(=O)CNc1nc(Nc2ccc(OC)cc2)ncc1[N+](=O)[O-] | 32.6 µM | > 100 µM | > 100 µM | > 100 µM | 
4 | CCOC(=O)CNc1nc(Nc2ccccc2)ncc1[N+](=O)[O-] | 54.3 µM | > 100 µM | > 100 µM | > 100 µM | 
5 | CCOC(=O)CN(Cc1ccccc1)c1nc(NC2CCN(S(C)(=O)=O)CC2)ncc1[N+](=O)[O-] | 75.8 µM | > 100 µM | 57.1 µM | > 100 µM | 
6 | COC(=O)CN(C)c1nc(Nc2ccc(Cl)cc2)ncc1[N+](=O)[O-] | 21.2 µM | 23.5 µM | 49.8 µM | 60.7 µM | 
7 | COC(=O)CN(C)c1nc(NCCc2ccccc2)ncc1[N+](=O)[O-] | 44.8 µM | 37 µM | 86.7 µM | 32.5 µM | 
8 | COC(=O)CN(C)c1nc(NC2CCN(S(C)(=O)=O)CC2)ncc1[N+](=O)[O-] | 59.6 µM | > 100 µM | > 100 µM | > 100 µM | 
9 | CCOC(=O)CNc1nc(NC2CCN(S(C)(=O)=O)CC2)ncc1[N+](=O)[O-] | 80.7 µM | > 100 µM | > 100 µM | > 100 µM | 
10 | CCOC(=O)CNc1nc(Nc2cccc(OC)c2)ncc1[N+](=O)[O-] | 31.3 µM | 36.1 µM | > 100 µM | 35.8 µM | 
11 | COC(=O)CN(C)c1nc(Nc2cc(OC)c(OC)c(OC)c2)ncc1[N+](=O)[O-] | 25.9 µM | > 100 µM | 26.2 µM | 42 µM | 
12 | CCOC(=O)CNc1nc(Nc2ccc(Cl)cc2)ncc1[N+](=O)[O-] | 55.5 µM | > 100 µM | > 100 µM | > 100 µM | 
13 | CCOC(=O)CN(Cc1ccccc1)c1nc(Nc2cc(OC)c(OC)c(OC)c2)ncc1[N+](=O)[O-] | 40.4 µM | > 100 µM | 37.8 µM | > 100 µM | 
14 | CCOC(=O)CNc1nc(NCc2ccccc2)ncc1[N+](=O)[O-] | 22.3 µM | 74.4 µM | > 100 µM | 52.4 µM | 
15 | CCOC(=O)CN(Cc1ccccc1)c1nc(Nc2ccccc2)ncc1[N+](=O)[O-] | > 100 µM | > 100 µM | 44.4 µM | > 100 µM | 
16 | CCOC(=O)CN(Cc1ccccc1)c1nc(NCc2cccc(OC)c2)ncc1[N+](=O)[O-] | 80.7 µM | > 100 µM | 33.6 µM | 57.4 µM | 
17 | COC(=O)CN(C)c1nc(Nc2cccc(OC)c2)ncc1[N+](=O)[O-] | 58 µM | 31.9 µM | 73.4 µM | 93.7 µM | 
18 | CCOC(=O)CN(Cc1ccccc1)c1nc(NCCc2ccccc2)ncc1[N+](=O)[O-] | 22.3 µM | 87.3 µM | 10.4 µM | 21 µM | Ratio IC50 (HepG2 [2]): 3; solubility [3]: 3 µg/mL (≈ 6.89 µM); solubility [4]: 80.5 µg/mL (≈ 185 µM); Activity (HepG2 [5]): 5.08%; Activity (HepG2 [6]): 3.85%; Activity (HepG2 [7]): 4.8%; Activity (HepG2 [8]): 4.91%; Activity (HepG2 [9]): 34.03%; Activity (HepG2 [10]): 31.26%; Activity (HepG2 [11]): 30.91%; Activity (HepG2 [12]): 29.86%; Activity (HepG2 [13]): 28.08%; Activity (HepG2 [14]): 28.28%; Activity (HepG2 [15]): 27.02%; Activity (HepG2 [16]): 25.75%; Activity (HepG2 [17]): 25.46%; Activity (HepG2 [18]): 30.83%; Activity (HepG2 [19]): 31.94%; Activity (HepG2 [20]): 36.85%; Activity (HepG2 [21]): Dose-dependent effect
19 | CCOC(=O)CN(Cc1ccccc1)c1nc(Nc2ccc(Cl)cc2)ncc1[N+](=O)[O-] | 34.4 µM | > 100 µM | 30.9 µM | > 100 µM | 
20 | CCOC(=O)CN(Cc1ccccc1)c1nc(Nc2cccc(OC)c2)ncc1[N+](=O)[O-] | 47.2 µM | > 100 µM | 27.6 µM | > 100 µM | 
21 | O=c1[nH]cc(F)c(=O)[nH]1 [FLUOROURACIL] |  |  |  | 30.4 µM | 
22 | CCOC(=O)CNc1ncc([N+](=O)[O-])c(N(CC(=O)OCC)Cc2ccccc2)n1 | 92.5 µM | > 100 µM | 44.5 µM | > 100 µM | 
23 | COC(=O)CN(C)c1nc(NCc2ccccc2)ncc1[N+](=O)[O-] | 61.1 µM | 79.4 µM | > 100 µM | 85.9 µM | 
24 | CCOC(=O)CNc1nc(NCCc2ccccc2)ncc1[N+](=O)[O-] | 21.9 µM | 48.2 µM | 71.1 µM | > 100 µM | 

Source: ChEMBL document CHEMBL3822407, “Design, synthesis and antiproliferative activity of novel 5-nitropyrimidine-2,4-diamine derivatives bearing alkyl acetate moiety” (Eur J Med Chem, 2016)
